Laboratory results from ChEMBL document CHEMBL1123164, “Analogues of poison ivy urushiol. Synthesis and biological activity of disubstituted n-alkylbenzenes” (1986).

Key:
Type in all cases: functional
[1] = system: Cavia porcellus; assay: Skin test reactivity (intensity of erythema and edema) was measured in guinea pig sensitized to poison ivy urushiol by Draize method
Procedure, shortened: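 Urushiol-sensitized guinea pigs (1 mg in 0.15 mL acetone, dorsal neck) received eliciting doses in acetone on abdominal skin. Erythema and edema were scored 0–4 by Draize at 24, 48 and 72 h and averaged per group. Irritancy was tested with similar doses on nonsensitized animals.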

[2] = organism: Cavia porcellus; assay: Allergenic cross-reactivity was expressed as number of guinea pig with a positive skin reaction versus number tested upon sensitizing them to poison ivy urushiol; 7/7
Procedure, shortened: (§1)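 Guinea pigs sensitized topically with 1 mg purified poison ivy urushiol in 0.15 mL acetone on dorsal neck skin (about 10 cm2). Sensitivity was checked with 2 μg PDC in acetone on shaven abdominal skin. Test compounds (10 and 30 μg in acetone) went on abdominal sites. Animals counted positive for erythema/edema at 24, 48 and 72 h, alongside urushiol controls.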

[3] = organism: Cavia porcellus; assay: The dose which shows the cross-reactivity with guinea pig sensitized to poison ivy urushiol; procedure, shortened: as §1
[4] = organism: Cavia porcellus; assay: Allergenic cross-reactivity was expressed as number of guinea pig with a positive skin reaction versus number tested upon sensitizing them to poison ivy urushiol; 0/7; procedure, shortened: as §1
[5] = organism: Cavia porcellus; assay: Allergenic cross-reactivity was expressed as number of guinea pig with a positive skin reaction versus number tested upon sensitizing them to poison ivy urushiol; 5/9; procedure, shortened: as §1
[6] = organism: Cavia porcellus; assay: Allergenic cross-reactivity was expressed as number of guinea pig with a positive skin reaction versus number tested upon sensitizing them to poison ivy urushiol; 0/15; procedure, shortened: as §1
[7] = organism: Cavia porcellus; assay: Allergenic cross-reactivity was expressed as number of guinea pig with a positive skin reaction versus number tested upon sensitizing them to poison ivy urushiol; 2/9; procedure, shortened: as §1
[8] = organism: Cavia porcellus; assay: Allergenic cross-reactivity was expressed as number of guinea pig with a positive skin reaction versus number tested upon sensitizing them to poison ivy urushiol; 0/8; procedure, shortened: as §1

| SMILES | Activity [1] | Activity [2] | Dose [3] [µg] | Activity [4] | Activity [5] | Activity [6] | Activity [7] | Activity [8] |
| --- | --- | --- | --- | --- | --- | --- | --- | --- |
| CCCCCCCCCCCCCCCc1cccc(O)c1N | 2.9 | 7 | 10 |  |  |  |  |  |
| CCCCCCCCCCCCCCCc1cccc(NS(C)(=O)=O)c1O | 0 |  | 10 | 0 |  |  |  |  |
| CCCCCCCCCCCCCc1cccc(O)c1N | 2.9 | 7 | 10 |  |  |  |  |  |
| CCCCCCCCCCCCCCCc1cc(O)cc(O)c1 [CARDOL] | 0.6 |  | 30 |  | 5 |  |  |  |
| CCCCCCCCCCCCCCCCCc1cccc(O)c1N | 2.9 | 7 | 10 |  |  |  |  |  |
| CCCCCCCCCCCCCCCc1cc(O)ccc1O | 0 |  | 1 |  |  | 0 |  |  |
| CCCCCCCCCCCCCCCc1cccc(N)c1O | 2.4 | 7 | 10 |  |  |  |  |  |
| CCCCCCCCCCCCCCCc1cccc(O)c1NS(C)(=O)=O | 0 |  | 10 | 0 |  |  |  |  |
| CCCCCCCCCCCCCCCCCc1cccc(O)c1NS(C)(=O)=O | 0 |  | 10 | 0 |  |  |  |  |
| CCCCCCCCCCCCCCCc1ccc(O)c(O)c1 | 0.1 |  | 1 |  |  |  | 2 |  |
| CCCCCCCCCCCCCc1cccc(O)c1NS(C)(=O)=O | 0 |  | 10 | 0 |  |  |  |  |
| CCCCCCCCCCCCCCCc1ccc(O)cc1O | 0 |  | 30 |  |  | 0 |  |  |
| CCCCCCCCCCCCCCc1c(O)cccc1O | 0 |  | 10 |  |  |  |  | 0 |
